For data set [1] the following is noted: cited from earlier work.
Data set [2] has as its system PPARγ. The settings on record: cited from earlier work.
In data set [3] the test system is 3T3-L1 cells. Description: Cell viability / cytotoxicity, CCK-8 assay. The class given is cell-based. The settings on record: CCK-8, 48 h. An outline of the steps: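 3T3-L1 preadipocytes were seeded at 1 × 10^3 cells per well and incubated for 12 h. They were then exposed to varying concentrations of test compound for 48 h. Viability was measured with the CCK-8 kit following the manufacturer's guidelines, reading optical density at 450 nm. Data are means ± SD from triplicate experiments (n = 3), compared by Student's t test at P ≤ 0.05.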

For the molecule `COc1ccc(C[C@@H]2c3cc(Oc4cc(C[C@@H]5c6cc(OC)c(OC)cc6CCN5C)ccc4O)c(OC)cc3CCN2C)cc1` [Compound 7, neferine], the “antiadipogenic activity (in words)” value in data set [1] was “antiadipogenic activity”. In data set [2], the “PPARγ inhibitory effect (in words)” value was “PPARγ inhibitory effect”. This molecule returned a maximum noncytotoxic concentration in data set [3] of 10 µM.

In data set [3], `C=C(c1ccc(O)c(Oc2cc3c(cc2OC)CCN(C)[C@@H]3Cc2ccc(OC)cc2)c1)[C@@H]1c2cc(OC)c(OC)cc2CCN1C` [Compound 2, 1R,1′R-neoneferine A] registered a maximum noncytotoxic concentration of 15 µM.

As to `C=C(c1ccc(O)c(Oc2cc3c(cc2OC)CCN(C)[C@@H]3Cc2ccc(OC)cc2)c1)[C@@H]1c2cc(O)c(OC)cc2CCN1C` [Compound 4, 1R,1′R-neoisoliensinine A], in data set [3], the maximum noncytotoxic concentration is 10 µM.

The molecule `C=C(c1ccc(O)c(Oc2cc3c(cc2OC)CCN(C)[C@@H]3Cc2ccc(OC)cc2)c1)[C@H]1c2cc(OC)c(OC)cc2CCN1C` [Compound 3, 1R,1′S-neoneferine A] gave a maximum noncytotoxic concentration in data set [3] of 5 µM.

The molecule `COc1ccc(C[C@@H]2c3cc(Oc4cc(C[C@H]5c6cc(OC)c(OC)cc6CCN5C)ccc4O)c(OC)cc3CCN2C)cc1` [Compound 8, 1′-epi-neferine] yielded a maximum noncytotoxic concentration in data set [3] of 5 µM.

The molecule `C=C(c1ccc(O)c(Oc2cc3c(cc2OC)CCN(C)[C@@H]3Cc2ccc(OC)cc2)c1)[C@H]1c2cc(O)c(OC)cc2CCN1C` [Compound 5, 1R,1′S-neoisoliensinine A] displayed a maximum noncytotoxic concentration in data set [3] of 5 µM.

Values taken from publication PMC11061834 (Journal of Natural Products, 2024).
